Sampled rows, rich in hits. Any-hit rate of the full collection: about 2.4%.
TCR-CD3 inh: inhibitors of human TCR-CD3 interaction; TAMRA-labeled TCR probe fluorescence, biochemical; inhibition, % at 9.4 µM; 0.37% of 360,000 active;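 further: recombinant mutant TCR 2C K166C tagged with TAMRA read by polarization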
GSTO1 counter: blocks human GSTO1 in RBBP9 counter-screen. recombinant GSTO1, activity-based probe fluorescence polarization. P78417. 1.1% of 300,000 active. inhibition, % at 5.96 µM;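 active means inhibition above the campaign mean inhibition plus 3 SD, cut at about 35% in these data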
SIAE primary: blocks human sialic acid acetylesterase; 0.69% of 370,000 active; AID 1053197; SIAE FP-Rh probe binding, fluorescence polarization; inhibition, % at 9.66 µM;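 active means inhibition above a cutoff: mean of compounds within the control limits plus 3 SD of those, cut at about 17% in these data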
Apaf-1 inh: inhibitors of human Apaf-1 apoptosome. reconstituted apoptosome caspase-3 activity, DEVD-Rh110 fluorescence. inhibition, % at 20 µM. 0.71% of 330,000 active. O14727; active means inhibition of at least 40% at 20 µM
Target sequence (O14727 whole entry, looked up): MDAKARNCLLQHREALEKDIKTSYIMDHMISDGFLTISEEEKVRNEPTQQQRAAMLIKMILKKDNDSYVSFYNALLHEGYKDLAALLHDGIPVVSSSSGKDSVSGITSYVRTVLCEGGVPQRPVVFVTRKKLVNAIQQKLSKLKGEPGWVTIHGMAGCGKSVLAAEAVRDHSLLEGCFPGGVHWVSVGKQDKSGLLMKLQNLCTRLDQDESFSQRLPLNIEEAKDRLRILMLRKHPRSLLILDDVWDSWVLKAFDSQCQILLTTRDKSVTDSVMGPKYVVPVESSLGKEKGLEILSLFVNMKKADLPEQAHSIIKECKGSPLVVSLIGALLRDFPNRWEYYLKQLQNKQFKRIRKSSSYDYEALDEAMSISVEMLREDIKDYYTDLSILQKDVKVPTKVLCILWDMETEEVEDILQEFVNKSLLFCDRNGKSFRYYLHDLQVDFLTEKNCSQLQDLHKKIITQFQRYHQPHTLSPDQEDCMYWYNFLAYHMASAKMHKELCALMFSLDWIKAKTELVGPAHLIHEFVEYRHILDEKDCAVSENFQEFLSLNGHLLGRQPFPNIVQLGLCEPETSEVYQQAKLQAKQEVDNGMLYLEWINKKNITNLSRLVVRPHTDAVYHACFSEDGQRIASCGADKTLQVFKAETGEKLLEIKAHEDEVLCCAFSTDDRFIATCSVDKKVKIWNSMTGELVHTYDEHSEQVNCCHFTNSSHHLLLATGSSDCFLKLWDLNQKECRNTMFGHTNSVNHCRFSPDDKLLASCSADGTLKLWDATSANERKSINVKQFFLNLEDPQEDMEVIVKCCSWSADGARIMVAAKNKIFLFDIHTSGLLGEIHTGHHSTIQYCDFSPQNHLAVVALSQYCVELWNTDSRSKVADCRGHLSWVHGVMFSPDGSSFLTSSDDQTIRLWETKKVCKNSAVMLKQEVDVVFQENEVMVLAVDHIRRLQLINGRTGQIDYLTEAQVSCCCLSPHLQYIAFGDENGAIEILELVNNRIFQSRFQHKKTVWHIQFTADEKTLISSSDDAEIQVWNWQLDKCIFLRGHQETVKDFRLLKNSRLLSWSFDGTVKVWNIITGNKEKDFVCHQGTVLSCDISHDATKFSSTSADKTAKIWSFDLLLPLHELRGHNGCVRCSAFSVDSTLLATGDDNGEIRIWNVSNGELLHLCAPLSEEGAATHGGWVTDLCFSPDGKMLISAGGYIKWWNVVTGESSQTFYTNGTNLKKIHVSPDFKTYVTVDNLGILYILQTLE
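System – cell-free apoptosome with Apaf-1, procaspase-3 and caspase-9 · Buffer or medium – pH 7.5 Hepes buffer with CHAPS, BSA, DTT · Also added – cytochrome c with DEVD-Rh110 · Times – 30 min compound preincubation, 50 min activation, room temperature · Technique – Rh110 fluorescence intensity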
TDP2 absorb: blocks human TDP2 phosphodiesterase activity; O95551; recombinant TDP2, T5PNP hydrolysis, p-nitrophenol absorbance 415 nm; inhibition, % at 12.8 µM; 0.34% of 370,000 active;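 active means inhibition above the mean of all tested compounds plus 3 SD, set per campaign, cut at about 25% in these data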
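test system = human TDP2 enzyme | input = TDP2 enzyme at 120 nM final | medium = 50 mM Tris-HCl pH 7.5 with Mg2+, KCl, DTT, BSA | also added = T5PNP substrate, 5 mM | times = 2 h at 37 °C | technique = epi absorbance | benchmarks = high control without enzyme, low control DMSO plus TDP2 | replication = each compound tested once, singlicate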
PAD4 FP inh: PAD4 (human) enzyme inhibition | Q9UM07 | recombinant PAD4, RCA probe fluorescence polarization | inhibition, % at 6.36 µM | 0.41% of 330,000 active;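 active means percent inhibition above a cutoff equal to the mean of all tested compounds plus 3 SD, cut at about 15% in these data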
PAD4 confirm: confirmation of human PAD4 inhibitors. shares compounds with PAD4 FP inh. 28% of 1,200 active. inhibition, % at 6.36 µM. recombinant PAD4, RCA probe fluorescence polarization;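 active means mean inhibition across replicates above the hit cutoff set by the earlier primary screen, cut at about 15% in these data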;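 further: inhibitors block active-site labeling by the probe so polarization falls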
Apaf-1 inh conf: confirmation of Apaf-1 inhibitors | shares compounds with Apaf-1 inh | reconstituted apoptosome, caspase-3 DEVD-Rh110 fluorescence | inhibition, % at 20 µM | 25% of 1,800 active | AID 504614;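 active means mean inhibition of at least 40% at 20 µM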
Rh110 interf inh: Rh110 signal interference in Apaf-1 inhibitor counter-screen. shares compounds with Apaf-1 inh. Rh110 fluorescence interference, quenched caspase reaction. activation (fluorescence interference), % at 20 µM. 1,800 tested, under 10 active. AID 504615;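 active means signal rise of 40% or more at 20 µM, treated as a fluorescence artifact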
Fluor interf inh: shows fluorescence interference in the Apaf-1 inhibitor assay format | shares compounds with Apaf-1 inh | fluorescence interference counterscreen, Apaf-1 assay format | IC50, µM | 460 tested, under 10 active | AID 588538; call rule not given here
BSA TAMRA ctr: counter-screen for TCR-CD3 interaction inhibitors: BSA probe; inhibition, % at 9.4 µM; 10% of 1,200 active; TAMRA-labeled BSA probe fluorescence counterscreen; shares compounds with TCR-CD3 inh; in the data active means inhibition above about 23%
TCR-CD3 inh conf: confirmation of human TCR-CD3 interaction inhibitors | inhibition, % at 9.4 µM | TAMRA-labeled TCR probe fluorescence binding assay | shares compounds with TCR-CD3 inh | AID 652036 | 48% of 1,200 active
TDP2 confirm: human TDP2 inhibition, confirmation | recombinant human TDP2, absorbance read-out | shares compounds with TDP2 absorb | inhibition, % at 12.8 µM | 22% of 1,100 active; in the data active means inhibition above about 25%
Each line names hits and unclear results; the compound was inactive in the other large screens (follow-up assays come after a bar, where shown). Unless noted, no stated cut-off is given here; in the data, active means inhibition above about 19%; inactive means the rest.

Cc1nnc(N/N=C/c2ccco2)n1N	GSTO1 counter 38, TDP2 absorb 69, PAD4 FP inh 23 | PAD4 confirm inactive | TDP2 confirm inactive
CCOC(=O)c1cc2c(ccn2C)n1Cc1cc(C)ccc1C	none
COc1cc(-c2nnc(SCc3cc(=O)oc4cc(C)ccc34)o2)cc(OC)c1OC	none
Cc1[nH]n(-c2ccccc2)c(=O)c1C(c1cccc([N+](=O)[O-])c1O)c1c(C)[nH]n(-c2ccccc2)c1=O	GSTO1 counter 64, Apaf-1 inh 88, TDP2 absorb 84, PAD4 FP inh 64 | PAD4 confirm inactive | Apaf-1 inh conf inactive | Rh110 interf inh inactive | TDP2 confirm inactive
Cc1ccc(C(=O)N(Cc2nnc(-c3ccccc3Cl)o2)C2CC2)o1	none (no result: GSTO1 counter, Apaf-1 inh, PAD4 FP inh)
Cc1nnc(N/N=C/c2cccc(C(F)(F)F)c2)n1N	TDP2 absorb 82, PAD4 FP inh 35 | PAD4 confirm inactive | TDP2 confirm inactive
Cc1nnc(N/N=C/c2ccccc2F)n1N	TDP2 absorb 50, PAD4 FP inh 31 | PAD4 confirm inactive | TDP2 confirm inactive
CCCCNC(=O)Nc1cc(C)on1	none
COc1cc(C2C(C#N)=C(N)Oc3n[nH]c(-c4cccnc4)c32)cc(Br)c1O (stereo not drawn)	TDP2 absorb 31, PAD4 FP inh 21 | PAD4 confirm inactive | TDP2 confirm inactive
COc1ccc(OC)c(C(O)c2ncc(-c3ccccc3Cl)[nH]2)c1 (stereo not drawn)	none (no result: GSTO1 counter, Apaf-1 inh, PAD4 FP inh)
C/C(=N/NC(=S)Nc1cccc(C)c1)c1cccc([N+](=O)[O-])c1	none
COc1cc(C2C(C#N)=C(N)Oc3n[nH]c(-c4cccnc4)c32)ccc1OCC(N)=O (stereo not drawn)	TDP2 absorb 52, PAD4 FP inh 21 | PAD4 confirm inactive | TDP2 confirm inactive
O=C(NC1(O)C(=O)c2ccccc2C1=O)c1c(Cl)cccc1Cl	GSTO1 counter 79, Apaf-1 inh 96, TDP2 absorb 71, PAD4 FP inh 24 | PAD4 confirm 37 | Apaf-1 inh conf 97 | Rh110 interf inh inactive | Fluor interf inh inactive | TDP2 confirm 79
C/C(=C\c1ccccc1)C(=O)Nc1ccc(Cl)cn1	none
CCN(C(=O)COC(=O)CCC(=O)c1ccc(C)cc1)c1c(N)n(Cc2ccccc2)c(=O)[nH]c1=O	none (no result: GSTO1 counter, Apaf-1 inh, PAD4 FP inh)
COc1ccc(NC(=O)COC(=O)Cc2ccsc2)c(OC)c1	none (no result: GSTO1 counter)
CCc1nnc(N/N=C/c2cccs2)n1N	TDP2 absorb 69, PAD4 FP inh 34 | PAD4 confirm inactive | TDP2 confirm inactive
CS(=O)(=O)c1cccc(C(=O)Nc2cccc(-c3nc4ccccc4[nH]3)c2)c1	TDP2 absorb 25, PAD4 FP inh 20 | PAD4 confirm 16 | TDP2 confirm inactive
CC(=O)NC1=NN(c2ccccc2)C(=O)C1	TDP2 absorb 55, PAD4 FP inh 43 | PAD4 confirm inactive | TDP2 confirm inactive
COc1ccc(-n2c(C)cc(/C=N/Nc3nnc(C)n3N)c2C)cc1	GSTO1 counter 46, Apaf-1 inh 53, TDP2 absorb 73, PAD4 FP inh 36 | PAD4 confirm inactive | Apaf-1 inh conf inactive | Rh110 interf inh inactive | TDP2 confirm inactive
O=C(NNC(=O)c1cc2cc3ccccc3nc2s1)c1ccc(F)cc1	none
COc1ccc(N(CC(=O)O)S(=O)(=O)c2ccccc2[N+](=O)[O-])c(OC)c1	none
Nc1ccc(OC(=O)Nc2ccc(O)cc2)cc1	GSTO1 counter 59, TDP2 absorb 30, PAD4 FP inh 73 | PAD4 confirm inactive | TDP2 confirm inactive
COC(=O)c1sccc1NC(=O)Nc1ccc(C)c(C)c1	none (no result: GSTO1 counter, PAD4 FP inh)
CCc1nnc(N/N=C/c2c(Cl)cccc2Cl)n1N	TDP2 absorb 60, PAD4 FP inh 21 | PAD4 confirm inactive | TDP2 confirm inactive
Cc1cc(O)c(C=Nc2ccc(N3CCOCC3)cc2)c(C)c1Cl	TDP2 absorb 37, PAD4 FP inh 28 | PAD4 confirm inactive | TDP2 confirm inactive
CC(C)[C@H](N)C(=O)OCC(CO)OCn1cnc2c(=O)[nH]c(N)nc21 (stereo partly drawn)	none (no result: TCR-CD3 inh, GSTO1 counter, Apaf-1 inh, PAD4 FP inh)
O=C(Nc1ccc(-c2csc(Nc3ccc(Cl)cc3)n2)cc1)c1cc([N+](=O)[O-])cc(C(F)(F)F)c1	none
CCOCCOC(=O)C(C)Sc1n[nH]c(=O)[nH]c1=O (stereo not drawn)	none
CC1=NN(c2ccccc2)C(=O)C1C=Nc1ccc(N(C)C)cc1 (stereo not drawn)	TCR-CD3 inh 23, GSTO1 counter 63, TDP2 absorb 32, PAD4 FP inh 51 | PAD4 confirm inactive | BSA TAMRA ctr inactive | TCR-CD3 inh conf inactive | TDP2 confirm inactive
Cc1nnc(N/N=C/c2cccc(OCc3ccc(Cl)c(Cl)c3)c2)n1N	GSTO1 counter 46, Apaf-1 inh 77, TDP2 absorb 62, PAD4 FP inh 33 | PAD4 confirm inactive | Apaf-1 inh conf inactive | Rh110 interf inh inactive | TDP2 confirm inactive
COc1cc(/C=N/Nc2nncn2N)ccc1OCc1c(C)no[n+]1[O-]	TDP2 absorb 68, PAD4 FP inh 45 | PAD4 confirm inactive | TDP2 confirm inactive
CCOCCCNC(=O)Cn1cnc2sc(C)c(S(=O)(=O)N3CCN(c4ncccn4)CC3)c2c1=O	none
Cc1nnc(N/N=C/c2ccccc2C(F)(F)F)n1N	TDP2 absorb 52, PAD4 FP inh 18 | PAD4 confirm inactive | TDP2 confirm inactive
COc1ccc(/C=N/Nc2nncn2N)cc1Br	TDP2 absorb 75, PAD4 FP inh 53 | PAD4 confirm inactive | TDP2 confirm inactive
COc1ccc(CCNc2oc(COc3ccccc3)nc2C#N)cc1	none
Nc1ccc(N2CCOCC2)c2nonc12	GSTO1 counter 86, Apaf-1 inh 84, TDP2 absorb 92, PAD4 FP inh 81 | PAD4 confirm inactive | Apaf-1 inh conf inactive | Rh110 interf inh inactive | TDP2 confirm 36
